# Bioassay records as filed in PubChem BioAssay.
# The list is not random: actives were taken first. Their share in the collection is about 3.4%.
# TAAR1 antagonist: human TAAR1 antagonists, primary screen, Fluo-8 calcium fluorescence, CHO RD-HGA16 cells; Trace amine-associated receptor 1 (Homo sapiens), Q96RJ0; antagonist; inhibition, % at 3 µM; 360,000 compounds, 1.5% hits;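 active means inhibition above a per-plate cutoff, the mean inhibition of test compounds on that plate plus 3 SD, cut at about 49% in these data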;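 further: 0% = DMSO plus EC80 beta-PEA response and 100% = DMSO alone without agonist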
#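 Test system: CHO RD-HGA16 cells bearing hTAAR1 | Reagent: β-PEA, EC80 | Compound dosing: 3 µM, single point | Schedule: Dye loading 75 min at 37 °C, then 30 min room temperature | Signal: Calcium fluorescence with Fluo-8 | Evaluation: Percent inhibition of PEA-evoked calcium signal, max/basal emission ratio | Control set: DMSO-only wells and EC80 β-PEA-stimulated wells | Repeats: Singlicate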
# CHRM1 agonist: human M1 muscarinic receptor agonists, primary screen, Fluo-8 calcium fluorescence, CHO-K1 cells, HTS | 360,000 compounds, 0.33% hits | CHO-K1 hM1, agonist mode; 0% DMSO, 100% acetylcholine EC100 | Muscarinic acetylcholine receptor M1 (Homo sapiens), P11229 | activation, % at 3 µM;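 active means activation above the run's mean compound activation plus 3 SD, cut at about 16% in these data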;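 further: peak over basal fluorescence ratio within a 140 s kinetic read after compound addition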
# Target sequence (P11229 whole entry, looked up): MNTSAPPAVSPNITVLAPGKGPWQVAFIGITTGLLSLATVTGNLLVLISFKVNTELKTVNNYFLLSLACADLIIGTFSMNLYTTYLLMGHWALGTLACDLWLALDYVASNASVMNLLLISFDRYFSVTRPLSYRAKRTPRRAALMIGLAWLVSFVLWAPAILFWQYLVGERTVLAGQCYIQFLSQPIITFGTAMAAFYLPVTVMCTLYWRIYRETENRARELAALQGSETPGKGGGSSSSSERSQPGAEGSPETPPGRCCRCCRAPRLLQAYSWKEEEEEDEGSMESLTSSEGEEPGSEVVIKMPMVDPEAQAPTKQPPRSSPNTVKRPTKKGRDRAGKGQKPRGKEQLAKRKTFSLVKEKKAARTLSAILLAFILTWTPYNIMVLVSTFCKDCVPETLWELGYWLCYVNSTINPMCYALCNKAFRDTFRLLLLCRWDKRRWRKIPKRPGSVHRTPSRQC
# TAAR1 ag: human TAAR1 agonists, primary screen, Fluo-8 calcium fluorescence, CHO RD-HGA16 cells | Trace amine-associated receptor 1 (Homo sapiens), Q96RJ0 | vehicle wells 0%, saturating PEA agonist 100% | activation, % at 3 µM | 360,000 compounds, 0.99% hits | AID 624467, 2012;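 active means activation above the mean activation of all test compounds in the run plus 3 SD, cut at about 38% in these data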
#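 System: CHO-derived RD-HGA16 cells with stable Gα16 and human TAAR1. Times: 17-24 h plating, Fluo-8 75 min 37 °C, 30 min RT. Measured by: calcium-sensitive Fluo-8 signal, excitation 470-495, emission 515-575 nm. Read-out basis: % activation relative to PEA EC100 response. Control set: DMSO and PEA EC100. Repeats: no replicates (n 1).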
# CHRM1 antagonist: human M1 muscarinic receptor antagonists, primary screen, CHO-K1 cells, Fluo-8 calcium fluorescence, 1536-well; Muscarinic acetylcholine receptor M1 (Homo sapiens), P11229; 360,000 compounds, 1.3% hits; inhibition, % at 3 µM; CHO-K1 hM1, ACh EC80 antagonist;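 active means percent inhibition above its own plate's cutoff, namely the mean of that plate's compound wells plus 3 SD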;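 further: peak over basal fluorescence ratio during 140 s after agonist addition; 0% = ACh EC80 plus DMSO and 100% = DMSO alone without agonist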
# M1 PAM: human M1 muscarinic receptor positive allosteric modulators, primary screen, CHO-K1 cells, Fluo-8 calcium fluorescence, 1536-well; Muscarinic acetylcholine receptor M1 (Homo sapiens), P11229; CHO-K1 hM1, ACh EC20; 0% = ACh EC20, 100% = maximal ACh; activation, % at 3 µM; 360,000 compounds, 0.088% hits; AID 588819, 2011; in the data active means activation above about 19%, passing the limit was not always enough
# TAAR1 nonsel count: nonselective antagonists in TAAR1 counter-screen cells, counter-screen for hTAAR1 antagonist project, cell-based, fluorescence, calcium; AID 651780, 2012; inhibition, % at 3 µM; shares compounds with TAAR1 antagonist; 2,400 compounds, 77% hits; counterscreen cell line, antagonist mode; in the data active means inhibition above about 22%;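 further: CHO-Ga16 host cells stimulated with ATP at an EC80 level; 0% = agonist EC80 plus vehicle and 100% = vehicle without agonist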
# TAAR1 ant conf: human TAAR1 antagonists, retest of hits, confirmation, cell-based, fluorescence. shares compounds with TAAR1 antagonist. TAAR1-expressing cells, fluorescence antagonist read-out. inhibition, % at 3 µM. 2,400 compounds, 40% hits; in the data active means inhibition above about 49%;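 further: CHO-Ga16 host cells challenged with agonist PEA near its EC80; 0% = agonist at EC80 plus vehicle and 100% = vehicle with no agonist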
# Ga16 ag counter: calcium activation in Ga16-expressing cells, counter-screen for TAAR1 antagonist project, cell-based, fluorescence | shares compounds with TAAR1 antagonist | agonist counterscreen | 2,400 compounds, 18% hits | activation, % at 3 µM | AID 651953, 2012; in the data active means activation above about 12%;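 further: 0% = vehicle wells and 100% = saturating stimulus response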
# TAAR1 ag counter: TAAR1 activation by candidate antagonists – cell-based, fluorescence, counter-screen for TAAR1 antagonist project; shares compounds with TAAR1 antagonist; AID 651955, 2012; 2,400 compounds, 2% hits; hTAAR1 cell line, agonist mode; activation, % at 3 µM; in the data active means activation above about 37%;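 further: CHO cells stably expressing TAAR1 with calcium dye readout; 0% = DMSO vehicle and 100% = full agonist response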
# * hit, by the source's call; . = no result given.
SMILES,TAAR1 antagonist,CHRM1 agonist,TAAR1 ag,CHRM1 antagonist,M1 PAM,TAAR1 nonsel count,TAAR1 ant conf,Ga16 ag counter,TAAR1 ag counter
CCC(C(=O)OCC(=O)Nc1ccc(SC(F)F)cc1)c1ccccc1 (stereo unspecified),63*,-10,2,0,-7,39*,53*,3,7
Cc1cc(C(=O)CSc2ccc(F)cc2)cc(C)c1OC(=S)N(C)C,78*,-3,4,17,-8,34*,60*,11,8
CC(C)(C)NC(=O)C1C(c2ccc(C(F)(F)F)cc2)=Nc2ccccc2N1C(=O)c1cccc(C(F)(F)F)c1 (stereo unspecified),-10,.,-1,.,.,.,.,.,.
O=C1NC[C@@H](c2ccccc2)OC(=O)[C@@H](Cc2ccc(F)cc2)CC/C=C/C[C@H]1CC(=O)N(CCO)Cc1ccccc1,59*,-7,35,7,-6,20,32,9,6
O=C(c1ccco1)N1CCN(C(c2ccccc2Cl)c2nnnn2Cc2ccco2)CC1 (stereo unspecified),62*,2,18,29*,-16,35*,55*,10,9
O=C(Nc1c(F)c(F)c(F)c(F)c1F)OC[C@@H]1CSCCS(=O)(=O)N1,-4,.,3,.,.,.,.,.,.
c1ccc(CCNc2nc(-c3ccncc3)nc3ccccc23)cc1,67*,-4,2,35*,-14,27*,41,8,4
CCCCc1c(-c2ccccc2)ncn1CCc1ccccc1OC,41,.,3,.,.,.,.,.,.
O=C(N/N=C/c1cn(-c2cccs2)nc1-c1ccccc1)c1ccccc1O,75*,-3,11,8,-11,55*,60*,13*,10
O=C(/C=C/c1cn(-c2ccccc2)nc1-c1cccc(Cl)c1)N1CCN(c2ccccn2)CC1,53*,-4,0,11,-3,18,31,3,4
CN(Cc1ccc2c(c1)CCCN2C)C(=O)[C@@H](Cc1ccccc1)NC(=O)[C@H]1O[C@@H](n2ccc(=O)[nH]c2=O)[C@H](O)[C@@H]1O,12,.,0,.,.,.,.,.,.
CCOC(=O)Oc1ccc2oc(C)c(C(=O)OCCOC)c2c1,9,-4,17,7,1,.,.,.,.
N#CC(c1ccc(Cl)cc1)c1nc2ccccc2nc1C(F)(F)F (stereo unspecified),57*,-5,-1,-2,-13,7,31,1,-2
Cc1noc(C)c1-c1ccc(C(=O)NC2CCCCC2)c2occc12,-9,-6,0,-8,4,.,.,.,.
CCOC(=O)C[C@@H]1OC[C@H](C(C)C)N1S(=O)(=O)c1ccc(C)cc1,-17,.,1,.,.,.,.,.,.
O=C(NC(c1ccc(-c2ccccc2)cc1)c1cnccn1)C1CCN(CCOc2ccc(F)cc2)CC1 (stereo unspecified),71*,1,34,13,-9,39*,53*,16*,25
Cc1ccc(C2c3c(n[nH]c3C)C(=O)N2c2ccccc2)cc1 (stereo unspecified),-28,.,0,.,.,.,.,.,.
CC1(C(=O)Nc2ccc3[nH]ncc3c2)CCN1C(=O)C1(c2ccccc2)CC1 (stereo unspecified),11,0,1,-18,11,.,.,.,.
Cc1cccc(/C=N/NC(=O)c2ccccc2OCc2cccc(Br)c2)n1,64*,-7,9,6,-6,22*,45,7,15
O=C(COc1ccc(/C=N/NC(=O)c2ccccc2O)cc1)Nc1ccc([N+](=O)[O-])cc1,63*,-2,10,0,3,29*,45,10,8
O=C(/C=C/c1cc([N+](=O)[O-])ccc1OC(F)F)Nc1cccc(OC(F)F)c1,75*,-7,5,9,0,34*,65*,7,4
COc1cc2oc3cc(C#Cc4ccc(N)cc4)ccc3c(=O)c2cc1OC,52*,-7,8,31,-15,29*,35,3,7
CN(Cc1ccccc1)S(=O)(=O)c1ccc(NS(=O)(=O)Cc2ccccc2)cc1,55*,-4,11,30*,-15,35*,52*,9,6
COc1ccccc1CNC(=O)C1(C)CCN1C(=O)C1(c2ccccc2)CC1 (stereo unspecified),-7,-4,0,-18,7,.,.,.,.
CCN=C(Nc1cccc(F)c1)SC1CC(=O)N(c2ccc(OC)cc2)C1=O (stereo unspecified),72*,-4,15,21,-16,34*,55*,7,6
SMILES,TAAR1 antagonist,CHRM1 agonist,TAAR1 ag,CHRM1 antagonist,M1 PAM,TAAR1 nonsel count,TAAR1 ant conf,Ga16 ag counter,TAAR1 ag counter
Cc1ccc(C)c(N2CCN(C(=O)CCc3nc(-c4ccccc4F)no3)CC2)c1,64*,0,8,20,-14,18,40,7,10
COc1ccc(NC(=O)CCSc2ccc3ccccc3n2)cc1,0,-7,-2,-2,-2,.,.,.,.
COCCNc1ncnc2c1ncn2[C@H]1CN(Cc2ccc(Cl)cc2)C[C@@H](CO)O1,-10,1,3,-19,-1,.,.,.,.
O=C(NCc1cc([N+](=O)[O-])ccc1O)c1cc(-c2ccncc2)nc2ccccc12,67*,1,19,30,-10,32*,56*,11,8
CSc1ccc(CN2CCCN(C)CC2)cc1,-31,-9,6,-10,1,.,.,.,.
CCCCCCSc1cccc(-c2nc3ccc(C)cn3c2NCc2ccccc2)c1,52*,-3,5,12,-6,18,18,1,3
O=C(Nc1ccc(Br)c(C(F)(F)F)c1)c1ccccc1,5,-8,4,8,-19,.,.,.,.
O=C(COc1cccc(-n2cnnn2)c1)Nc1ccc([N+](=O)[O-])cc1,20,1,1,-8,15,.,.,.,.
COc1cccc(CN2CCN(C(=O)c3cc(-c4cccnc4)nc4ccc(C)cc34)CC2)c1,66*,0,14,25,-8,27*,48,9,8
